ABHD5-PLIN5 inh: ABHD5-PLIN5 interaction inhibitors, primary screen, cell lysate, split luciferase complementation, luminescence. Perilipin-5 (Homo sapiens) + 1-acylglycerol-3-phosphate O-acyltransferase ABHD5 (Homo …. Split G. princeps luciferase complementation, 4 h. AID 602281, 2012. inhibition, % at 4 µM. actives 0.78% (n = 360,000);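 active = inhibition above the mean inhibition across every tested compound plus 3 SD, cut at about 22% in these data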;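 note: 0% = DMSO only wells and the 100% control is not disclosed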
Target sequence (Q00G26 whole entry, looked up): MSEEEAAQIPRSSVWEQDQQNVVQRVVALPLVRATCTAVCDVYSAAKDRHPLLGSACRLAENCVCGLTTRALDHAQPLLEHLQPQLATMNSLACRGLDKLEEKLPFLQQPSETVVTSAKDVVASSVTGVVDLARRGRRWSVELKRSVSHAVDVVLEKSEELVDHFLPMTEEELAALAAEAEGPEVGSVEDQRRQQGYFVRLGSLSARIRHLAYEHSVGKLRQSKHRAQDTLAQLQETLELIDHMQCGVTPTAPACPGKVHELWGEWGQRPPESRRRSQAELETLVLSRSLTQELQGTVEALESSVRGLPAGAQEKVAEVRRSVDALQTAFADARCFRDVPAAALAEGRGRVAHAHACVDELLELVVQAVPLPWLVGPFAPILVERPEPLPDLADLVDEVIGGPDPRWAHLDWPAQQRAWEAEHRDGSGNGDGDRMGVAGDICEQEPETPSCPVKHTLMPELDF
Target sequence (Q8WTS1 whole entry, looked up): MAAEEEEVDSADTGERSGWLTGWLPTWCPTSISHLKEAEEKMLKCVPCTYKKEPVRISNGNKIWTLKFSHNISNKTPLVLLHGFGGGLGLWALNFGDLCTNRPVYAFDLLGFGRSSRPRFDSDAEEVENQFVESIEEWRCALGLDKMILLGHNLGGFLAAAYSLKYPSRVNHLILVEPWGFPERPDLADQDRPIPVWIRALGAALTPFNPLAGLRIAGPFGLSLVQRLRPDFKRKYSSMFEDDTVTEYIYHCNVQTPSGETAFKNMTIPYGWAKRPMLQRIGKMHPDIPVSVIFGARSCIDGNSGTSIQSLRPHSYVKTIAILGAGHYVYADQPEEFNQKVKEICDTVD
APOBEC3G inh: APOBEC3G DNA deaminase inhibitors, primary screen, biochemical, fluorescence, single-stranded DNA substrate, uHTS. actives 0.28% (n = 330,000). recombinant A3G, ssDNA deamination FAM/TAMRA fluorescence. inhibition, % at 20 µM;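 active = inhibition of at least 40% at 20 µM, with no more than 30% in the related APOBEC3A deaminase screen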;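 note: plate controls were DMSO wells with A3G for no effect and wells lacking A3G enzyme for full effect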
FN deposition inh: inhibitors of fibronectin matrix deposition, primary screen, AH1F cells, Alexa488-fibronectin fluorescence, plate reader. AH1F fibroblasts, overnight. inhibition, % at 12.6 µM. actives 0.086% (n = 350,000). AID 743247, 2014;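 active = mean inhibition across replicates of 30% or more, regardless of how many single replicates reach that level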;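 note: positive control wells lacked labelled fibronectin entirely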
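Material: AH1F fibroblast monolayer depositing Alexa488-labelled fibronectin into matrix | Input: 10000 AH1F cells/well | Medium: DMEM plus 2% serum, read in PBS | Reagent: Alexa488-fibronectin, 24 nM final in well | Compound dosing: One dose per compound, pinned | Schedule: 1 h adhesion, overnight exposure | Measured by: Fluorescence at 485 nm excitation, 525 nm emission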
A3A deaminase: APOBEC3A ssDNA deaminase inhibitors, primary screen, selectivity assay for APOBEC3G inhibitor project, biochemical, FAM/TAMRA oligo cleavage fluorescence. DNA dC->dU-editing enzyme APOBEC-3A (Homo sapiens), P31941. recombinant A3A, FAM/TAMRA ssDNA deamination fluorescence. inhibition, % at 20 µM. actives 0.41% (n = 330,000). AID 493011, 2011;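 active = at least 40% inhibition at 20 µM here, with at most 30% in a related deaminase screen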;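 note: plate controls were A3A with DMSO for no effect and wells lacking A3A enzyme for full effect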
APOBEC3A confirm: APOBEC3A deaminase inhibitors, retest, confirmation, selectivity assay for APOBEC3G inhibitor project, biochemical, single concentration, fluorescence readout; shares compounds with A3A deaminase; recombinant A3A, ssDNA deaminase UDG fluorescence assay; inhibition, % at 20 µM; actives 63% (n = 1,400); AID 493151, 2011;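 active = inhibition reaching a set limit, 80% of the first screen's cutoff, at 20 µM in any replicate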;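 note: plate controls were DMSO wells with A3A for no effect and wells lacking A3A enzyme for full effect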
UDG ctr A3A: E. coli UDG inhibitors, confirmation, counter-screen for APOBEC3A inhibitor project, biochemical, single concentration, fluorescence, FAM/TAMRA oligo; shares compounds with A3A deaminase; UDG counterscreen, FAM/TAMRA uracil oligo fluorescence; inhibition, % at 20 µM; 1,000 tested, under 10 active; call rule not given here
Starred values were filed as active, the others as inactive; x = not tested or not shown. A selection: hits, their analogues and other compounds. The true share with any hit is near 1.2%.

SMILES	ABHD5-PLIN5 inh	APOBEC3G inh	FN deposition inh	A3A deaminase	APOBEC3A confirm	UDG ctr A3A
C[C@@H]1CN(C)C(=O)c2cc(N)ccc2O[C@@H]1CN(C)S(C)(=O)=O	x	x	-3	x	x	x
CC[C@@H]1C/C=C\C[C@H](c2ccc(OC)cc2OC)NC(=O)[C@@H](C)CC(=O)N1	x	x	1	x	x	x
CN(C)c1cccc(C(=O)OCc2cc(=O)oc3cc(O)ccc23)c1	6	19	0	74*	75*	-2
COc1ccc2c(c1)N(C)/C(=C/c1cccc[n+]1C)S2	4	21	-19	57*	88*	-3
COc1ccc(Cl)cc1C(=O)OCC(=O)Nc1cccnc1Cl	1	-3	0	2	x	x
Cc1ccc(NC2=C(Cl)C(=O)OC2NC(=O)c2ccccc2)cc1 (configuration not stated)	-6	-2	-6	-1	x	x
O=C1C[C@@H](c2ccccc2)C(=O)N[C@@H](c2ccccc2)C/C=C\C[C@@H](c2ccccc2)N1	x	x	11	x	x	x
COc1ccc(/C=C/C(=O)N(CCC(N)=O)c2ccccc2)cc1S(=O)(=O)N1CCOCC1	-5	-3	6	41*	27*	-36
CCOC(=O)C(=Cc1ccc(-c2ccsc2C(=O)OC)o1)C(=O)OCC	0	-6	-4	2	x	x
Cc1ccc(-c2ccc3c(c2)O[C@@H](CN(C)Cc2ccncc2)[C@H](C)CN([C@H](C)CO)S3(=O)=O)cc1	x	x	20	x	x	x
CC(C)(C)OC(=O)N1CC(O)CC1C(=O)OCC(=O)c1ccc(Cl)cc1 (configuration not stated)	3	5	-1	42*	2	x
Cc1cccc(NCc2nc3ccccc3n2Cc2ccccc2)c1	1	-10	5	-2	x	x
Cc1noc(C)c1CSCC(=O)Nc1nc2ccc(S(C)(=O)=O)cc2s1	2	2	x	44*	15	x
C/C(=N\NC(=O)c1ccc(Cn2cc(Br)cn2)o1)c1cccc(NC(=O)C(C)(C)C)c1	-2	-8	6	1	x	x
CCCC#Cc1ccc2c(c1)[C@@H]1[C@@H](CCN1C(=O)C1CC1)[C@@H](CO)N2	x	x	-2	x	x	x
Cc1ccccc1-n1nc(C)c2c(C(=O)NN)cc(-c3ccncc3)nc21	14	-5	13	1	x	x
CCOC(=O)c1c(NC(C)=O)sc2c(OCCN(CC)CC)c(Br)ccc12	6	-1	-3	9	x	x
CCOC(=O)NC(=O)CN1C(=O)NC(C)(c2ccccc2)C1=O (configuration not stated)	0	-9	x	72*	-7	0
Cc1cccc(C(=O)OCC(=O)NCCNC(=O)COC(=O)c2cccc(C)c2C)c1C	-5	6	7	40*	17	x
C[C@@H]1CN([C@@H](C)CO)C(=O)c2cc(C#Cc3cccnc3)cnc2O[C@H]1CN(C)C(=O)CC1CC1	x	x	-6	x	x	x
Cc1cccc(NC(=O)CSCC(=O)Nc2cc(S(=O)(=O)N3CCOCC3)ccc2N2CCCC2)c1	-3	-8	x	96*	3	-3
O=C(Cn1cc(COc2ccccc2C(F)(F)F)nn1)c1ccc(O)cc1	0	x	-3	x	x	x
Cc1ccccc1OC(C)C(=O)N1CCC(Cc2ccccc2)CC1 (configuration not stated)	-5	-5	10	0	x	x
CCCc1n(CC(O)COCc2ccccc2)c2ccccc2[n+]1C (configuration not stated)	3	8	-15	58*	69*	-2
CSc1cccc(NC(=O)CN(C2CCCCC2)S(C)(=O)=O)c1	5	-7	-14	65*	-6	-2
SMILES	ABHD5-PLIN5 inh	APOBEC3G inh	FN deposition inh	A3A deaminase	APOBEC3A confirm	UDG ctr A3A
CCOc1ccccc1NC(=S)N1CCN(c2ccc(OC)cc2)CC1	-5	-4	-3	83*	-9	-3
CCOc1ccc(N2CC(C(=O)NCc3ccco3)CC2=O)cc1 (configuration not stated)	9	-4	-1	0	x	x
NCC[C@H]1CC[C@H](NS(=O)(=O)Cc2ccccc2)[C@@H](CO)O1	x	x	-1	x	x	x
CCC(C)N(C(=O)COc1ccc(Cl)c2cccnc12)C1CCS(=O)(=O)C1 (configuration not stated)	-9	29	5	62*	25	x
O=C(O)c1ccc2c3c(cccc13)C(=O)N(c1ccccc1)C2=O	8	26	-5	63*	55*	-3
O=C(c1cccc(S(=O)(=O)NCc2ccc3c(c2)OCO3)c1)N1CCCC1	0	-9	-19	89*	-8	0
C[n+]1ccc(/C=C/c2ccccc2O)c2ccccc21	20	12	x	64*	65*	0
C[C@@H]1CN(C)C(=O)Cc2cc(NS(C)(=O)=O)ccc2O[C@@H]1CN(C)S(C)(=O)=O	x	x	-10	x	x	x
COc1ccc(CCCC(=O)NCCc2ccccc2)c(C)c1	8	6	-3	41*	12	x
CCN1CCN(c2ccc(NC(=O)c3ccc4c(c3)OCCO4)cc2C)CC1	-12	19	2	74*	73*	-1
O=C(C[C@H]1C=C[C@@H](NC(=O)CN2CCOCC2)[C@H](CO)O1)NCc1cccc(F)c1	x	x	-2	x	x	x
O=C(O)c1cccc(-n2cccc2/C=C2/NC(=O)N(Cc3ccccc3F)C2=O)c1	0	11	-3	62*	62*	-1
CSc1ncc(Cl)c(C(=O)Nc2nnc(SC)s2)n1	1	-5	x	-4	x	x
CC(C)NC(=O)N(C)C[C@H]1OCCCC[C@H](C)Oc2ccc(NC(=O)c3ccncc3)cc2C(=O)N([C@H](C)CO)C[C@@H]1C	x	x	-9	x	x	x
CN(CC(=O)N1CCN(Cc2ccccc2)CC1)C(=O)Cc1ccc(Cl)c(Cl)c1	-2	1	-2	50*	34*	-3
